Test [1] relates to Mus musculus. In words: Antinociceptive activity in Swiss mouse assessed as tail withdrawal response at 100 mg/kg, ip after 30 mins by warm-water tail-withdrawal assay. To be noted: route intraperitoneal. The format is functional.
The subject of test [2] is Mus musculus. In words: Antinociceptive activity against acetic acid-induced writhing in Swiss mouse assessed as reversal of […] response at 3.2 mg/kg, ip by writhing assay. It counts as functional, organism-based. Details: dose 3.2 mg/kg. In outline:
(§1)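 Mouse abdominal stretch assay. […] Stretches were counted, with saline as vehicle. Statistics used one-way ANOVA with Dunnett's post hoc test versus agonist alone and versus test ligand alone.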

For test [3], the system named is Mus musculus. The format is functional, organism-based. Also on record: dose 3.2 mg/kg. To be noted: Swiss, 3.2 mg/kg.
Test [4] relates to Mus musculus. In words: Antinociceptive activity against acetic acid-induced writhing in Swiss mouse assessed as reversal of […] response at 1 mg/kg, ip by writhing assay. The format is functional, organism-based. Details: dose 1 mg/kg.
In test [5] the test system is Mus musculus. In words: Antinociceptive activity against acetic acid-induced writhing in Swiss mouse assessed as reversal of mu opioid receptor agonist morphine response at 3.2 mg/kg, ip by writhing assay. The format is functional, organism-based. Also on record: dose 3.2 mg/kg. In short, it runs like this:
as §1

The test system of test [6] is Mus musculus. Put plainly: Antinociceptive activity against acetic acid-induced writhing in Swiss mouse assessed as reversal of mu opioid receptor agonist morphine response at 1 mg/kg, ip by writhing assay. The format is functional, organism-based. Also on record: dose 1 mg/kg.
In test [7] the target is T1, Delta-type opioid receptor (Homo sapiens, UniProt P41143). Put plainly: Displacement of [3H]DPDPE from human recombinant delta opioid receptor expressed in CHO cells by liquid scintillation counting. The format is cell-based. In short, it runs like this:
(§2)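 Competitive displacement binding uses membranes from CHO cells expressing recombinant human opioid receptors. Radioligands are [3H]DAMGO for mu and [3H]DPDPE for delta. Ki is reported in nM as the mean of two experiments, each run in triplicate.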

The subject of test [8] is Mus musculus. It counts as functional, organism-based. Details: dose 1 mg/kg. The conditions noted are these: Swiss, 1 mg/kg.
In test [9] the test system is Mus musculus. In words: Antinociceptive activity in Swiss mouse assessed as tail withdrawal response at 100 mg/kg, ip after 3 days by warm-water tail-withdrawal assay. The format is functional. To be noted: route intraperitoneal.
The target in test [10] is Mu-type opioid receptor (Homo sapiens, UniProt P35372). Put plainly: Displacement of [3H]DAMGO from human recombinant mu opioid receptor expressed in CHO cells by liquid scintillation counting. It counts as cell-based. In outline: as §2
Test [11] deals with T2, Kappa-type opioid receptor (Homo sapiens, UniProt P41145). Put plainly: Displacement of [3H]U69593 from human recombinant kappa opioid receptor expressed in CHO cells by liquid scintillation counting. It counts as cell-based.
The nature of test [12]: Displacement of [3H]DPDPE from human recombinant delta opioid receptor expressed in CHO cells by liquid scintillation counting.
The target in test [13] is T2, Kappa-type opioid receptor. Put plainly: Agonist activity at human kappa opioid receptor expressed in CHO cells assessed as [35S]GTPgammaS binding relative to U69593. The format is functional, cell-based. In short, it runs like this: (§3)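 Membranes from CHO cells transfected with individual recombinant human opioid receptors (mu, delta or kappa). Ligand-stimulated [35S]GTPγS binding is measured at each receptor type, for agonist stimulation and for antagonism. At kappa, agonist efficacy is expressed as % stimulation relative to U69593, alongside EC50.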

Test [14] has as its system Mus musculus. In words: Antinociceptive activity in Swiss mouse assessed as tail withdrawal response at 100 mg/kg, ip after […] by warm-water tail-withdrawal assay. To be noted: route intraperitoneal. It counts as functional.
Test [15] deals with T2, Kappa-type opioid receptor. In words: Agonist activity at human kappa opioid receptor expressed in CHO cells assessed as [35S]GTPgammaS binding. The format is functional, cell-based. In short, it runs like this: as §3
For test [16], the target named is T1, Delta-type opioid receptor. In words: Agonist activity at human delta opioid receptor expressed in CHO cells assessed as [35S]GTPgammaS binding. It counts as functional, cell-based. In short, it runs like this:
as §3

Test [17] deals with Mus musculus. Put plainly: Antinociceptive activity in Swiss mouse assessed as inhibition of acetic acid-induced writhing at 0.32 mg/kg, ip by writhing assay in presence of delta opioid receptor antagonist naltrindole. The format is functional, organism-based. Also on record: dose 0.32 mg/kg.
Test [18] concerns Mus musculus. Put plainly: Antinociceptive activity in Swiss mouse assessed as inhibition of acetic acid-induced writhing at 0.32 mg/kg, ip by writhing assay in presence of mu opioid receptor antagonist M-CAM. The format is functional, organism-based. Also on record: dose 0.32 mg/kg.
Test [19] relates to Mus musculus. Put plainly: Antinociceptive activity in Swiss mouse assessed as inhibition of acetic acid-induced writhing at 0.32 mg/kg, ip by writhing assay. The format is functional, organism-based. Also on record: dose 0.32 mg/kg.
Test [20] concerns Mus musculus. Put plainly: Antinociceptive activity in Swiss mouse assessed as tail withdrawal response at 3.2 mg/kg, ip by warm-water tail-withdrawal assay. It counts as functional, organism-based. Details: dose 3.2 mg/kg. In outline: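 Mouse warm-water (50 °C) tail-withdrawal assay. Compound was given across a dose range, and antinociception was expressed as a percentage of the maximum possible effect.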

Test [21] has as its system Mus musculus. In words: Antinociceptive activity in Swiss mouse assessed as inhibition of acetic acid-induced writhing at 0.32 mg/kg, ip by writhing assay in presence of kappa opioid receptor antagonist norBNI. It counts as functional, organism-based. Also on record: dose 0.32 mg/kg.
Test [22] deals with T1, Delta-type opioid receptor. In words: Agonist activity at human delta opioid receptor expressed in CHO cells assessed as [35S]GTPgammaS binding relative to DPDPE. It counts as functional, cell-based. In short, it runs like this:
as §3

The source made the active and inactive calls. The calls are words filed in the database; no cut-off is given here.

T1 sequence (P41143 whole entry): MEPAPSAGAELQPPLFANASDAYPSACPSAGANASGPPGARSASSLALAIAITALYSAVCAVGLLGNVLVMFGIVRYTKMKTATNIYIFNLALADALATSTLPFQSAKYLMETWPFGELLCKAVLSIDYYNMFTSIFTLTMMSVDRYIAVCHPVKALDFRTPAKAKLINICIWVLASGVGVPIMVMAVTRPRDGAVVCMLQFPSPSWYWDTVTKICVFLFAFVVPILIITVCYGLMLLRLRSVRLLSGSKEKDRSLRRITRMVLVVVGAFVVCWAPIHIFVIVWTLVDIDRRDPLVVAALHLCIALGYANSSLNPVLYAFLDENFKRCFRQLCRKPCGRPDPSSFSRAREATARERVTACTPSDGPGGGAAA
T2 sequence (P41145 whole entry): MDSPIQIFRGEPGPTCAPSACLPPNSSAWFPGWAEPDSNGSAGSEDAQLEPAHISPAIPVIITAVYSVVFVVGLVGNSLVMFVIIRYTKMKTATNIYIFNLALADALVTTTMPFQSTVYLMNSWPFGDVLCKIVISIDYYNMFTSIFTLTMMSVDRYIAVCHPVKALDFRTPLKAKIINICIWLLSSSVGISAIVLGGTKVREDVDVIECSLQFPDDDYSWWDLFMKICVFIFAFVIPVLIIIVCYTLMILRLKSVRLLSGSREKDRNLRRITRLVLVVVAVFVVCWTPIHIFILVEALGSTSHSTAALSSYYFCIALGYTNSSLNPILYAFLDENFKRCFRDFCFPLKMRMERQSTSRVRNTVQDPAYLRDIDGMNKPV
Chain of Mu-type opioid receptor (P35372 whole entry): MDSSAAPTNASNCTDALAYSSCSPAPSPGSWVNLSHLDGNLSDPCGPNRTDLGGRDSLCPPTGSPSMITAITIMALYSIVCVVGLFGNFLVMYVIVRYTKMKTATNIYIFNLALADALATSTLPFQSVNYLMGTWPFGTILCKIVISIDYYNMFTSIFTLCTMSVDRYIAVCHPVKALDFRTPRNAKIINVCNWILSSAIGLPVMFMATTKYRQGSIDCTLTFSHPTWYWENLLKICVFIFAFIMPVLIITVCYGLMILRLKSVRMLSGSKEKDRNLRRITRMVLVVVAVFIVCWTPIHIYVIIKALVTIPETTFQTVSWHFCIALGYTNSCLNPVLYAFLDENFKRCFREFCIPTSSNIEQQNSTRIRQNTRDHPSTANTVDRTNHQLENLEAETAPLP

Consider `O=C(C#Cc1ccc(Cl)cc1)N[C@@]12CCC(=O)[C@@H]3Oc4c(O)ccc5c4[C@@]31CCN(CC1CC1)[C@@H]2C5`, for which the Activity in test [1] is given as 0%; in [9], 20%. Besides, the outcome in test [2], in test [3], in test [4], in test [5], in test [6] and in test [8] was Active. For the same compound, the Ki in [7] was 5.41 nM; in test [10], 3.75 nM; in test [11], 2.73 nM.
Turning to `COc1ccc2c3c1O[C@H]1C(=O)CC[C@@]4(NC/C=C/c5ccc(Cl)cc5)[C@@H](C2)N(CC2CC2)CC[C@]314`, the Ki came out at 44.5 nM in test [12], 0.7 nM in [10] and 53.6 nM in test [11].
As for `O=C(C#Cc1ccccc1)N[C@@]12CCC(=O)[C@@H]3Oc4c(O)ccc5c4[C@@]31CCN(CC1CC1)[C@@H]2C5`, the Activity in test [13] turned out to be 21%; in [14], 0%. The Ki in test [7] was 1.6 nM; in test [10] it was 1.31 nM; in test [11], 1.12 nM. The EC50 in test [15] is 0.3 nM.
Turning to `COc1ccc2c3c1O[C@H]1C(=O)CC[C@@]4(NC(=O)C#Cc5ccc(Cl)cc5)[C@@H](C2)N(CC2CC2)CC[C@]314`, the Activity in test [1] turned out to be 0%; in test [13], 25%. Also, the inhibition constant Ki in test [7] stood at 65.2 nM; in test [10], 7.43 nM; in [11] it was 13.7 nM. For the same compound, the concentration giving a half-maximal response (EC50) in test [15] came to 20 nM.
In the case of `COc1ccc2c3c1O[C@H]1C(=O)CC[C@@]4(NC(=O)C#Cc5ccccc5)[C@@H](C2)N(CC2CC2)CC[C@]314`, the EC50 in test [16] was 75.1 nM; in test [15], 3.18 nM. Besides, the Activity in test [13] was 77%; in [22], 47%. The outcome in test [17], in test [19], in test [20] and in test [21] was Active. For the same compound, in [18], the result was inactive. For the same compound, the values for the Ki in [7], in test [10] and in test [11] were 28.3 nM, 1.46 nM and 7.86 nM, respectively.
Turning to `O=C1CC[C@@]2(NCC#Cc3ccc(Cl)cc3)[C@H]3Cc4ccc(O)c5c4[C@@]2(CCN3CC2CC2)[C@H]1O5`, the Ki in test [7] was found to be 3.26 nM; in test [10], 0.97 nM; in test [11], 2.89 nM.
As for `COc1ccc2c3c1O[C@H]1C(=O)CC[C@@]4(NCC#Cc5ccc(Cl)cc5)[C@@H](C2)N(CC2CC2)CC[C@]314`, the inhibition constant (Ki) in test [7] came out at 136 nM; in [10] it was 9.68 nM; in test [11] it was 74.4 nM.

The values are drawn from ChEMBL document CHEMBL1154638, “14beta-Arylpropiolylamino-17-cyclopropylmethyl-7,8-dihydronormorphinones and related opioids. Further examples of pseudoirreversible mu opioid receptor antagonists” (J Med Chem, 2009).
